Measured values from PubChem BioAssay AID602423 (Sanford-Burnham Center for Chemical Genomics, 2012).
The source made the active and inactive calls.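 How the source made its calls: active means IC50 at or below 20 µM; inactive means the rest.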

Biological target: glucose-6-phosphate dehydrogenase-6-phosphogluconolactonase (PfGluPho), Plasmodium falciparum 3D7
Experiment: inhibition of P. falciparum G6PD-lactonase – biochemical, fluorescence intensity, dose response, set 4, SAR follow-up (AID 602423)
Settings: recombinant PfGluPho, resazurin-diaphorase NADPH fluorescence
How it was run: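 Material: PfGluPho, the glucose-6-phosphate dehydrogenase of Plasmodium falciparum | Medium: Tris pH 7.5, MgCl2, BSA, Tween 20 | Also added: G6P 20 µM, NADP 3 µM | Incubation: Enzyme reaction 2 h at room temperature in darkness | Technique: Coupled fluorescence, Ex 530/Em 590 nm | Benchmarks: Low control wells lacking glucose-6-phosphate substrate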

IC50	SMILES
inactive	CCCN1CCCCC1CNC(=O)c1ccc2c(c1)NC(=O)c1ccccc1S2 (configuration not stated)
2.98 µM	CCN1CCC[C@@H]1CNC(=O)c1ccc2c(c1)NC(=O)c1ccc(F)cc1S2
0.187 µM	CCN1CCC[C@@H]1CNC(=O)c1ccc2c(c1)NC(=O)c1cccc(C)c1S2
15.1 µM	CCCN1CCC[C@@H]1CNC(=O)c1ccc2c(c1)NC(=O)c1ccccc1S2
inactive	CCN1CCC[C@@H]1CNC(=O)c1ccc2c(c1)NC(=O)c1cc(C)ccc1S2
19.9 µM	CCCCN1CCCC1CNC(=O)c1ccc2c(c1)NC(=O)c1ccccc1S2 (configuration not stated)
> 80 µM (inactive)	CCN1CCCCC1CNC(=O)c1ccc2c(c1)NC(=O)c1ccccc1S2 (configuration not stated)
inactive	CCN1CCC[C@@H]1CNC(=O)c1ccc2c(c1)NC(=O)c1cc(F)ccc1S2

Further lines, the compound ahead of its results:

SMILES	IC50
CN1CCCCC1CNC(=O)c1ccc2c(c1)NC(=O)c1ccccc1S2 (configuration not stated)	inactive
O=C(NC[C@H]1CCCN1)c1ccc2c(c1)NC(=O)c1ccccc1S2	inactive
CCCN1CCC(NC(=O)c2ccc3c(c2)NC(=O)c2ccccc2S3)C1 (configuration not stated)	inactive
O=C(NCC1CCCCN1)c1ccc2c(c1)NC(=O)c1ccccc1S2 (configuration not stated)	inactive
CCN1CCC(NC(=O)c2ccc3c(c2)NC(=O)c2ccccc2S3)C1 (configuration not stated)	inactive
CN1CCC(NC(=O)c2ccc3c(c2)NC(=O)c2ccccc2S3)C1 (configuration not stated)	> 80 µM (inactive)
CN1CCCC1CNC(=O)c1ccc2c(c1)NC(=O)c1ccccc1S2 (configuration not stated)	inactive
CCCCCCN1CCCC1CNC(=O)c1ccc2c(c1)NC(=O)c1ccccc1S2 (configuration not stated)	inactive
CCN1CCC[C@@H]1CNC(=O)c1ccc2c(c1)NC(=O)c1ccccc1N2	> 80 µM (inactive)
